Source: ChEMBL document CHEMBL4627405, “A Venomics Approach Coupled to High-Throughput Toxin Production Strategies Identifies the First Venom-Derived Melanocortin Receptor Agonists” (J Med Chem, 2020)
Activity calls are given as the source filed them. The rule behind the calls is not given here. Positions of bridges follow the written chain, without caps; N, C: chain ends. Residues, ends and D or L forms follow the SMILES beside them.

Tests used:
[1] = target: Potassium voltage-gated channel subfamily B member 1 (Homo sapiens) (UniProt Q14721); assay: Inhibition of human Kv2.1 at 100 uM
Outline: (§1)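 Potassium currents were recorded by two-electrode voltage clamp in oocytes 1–4 days after injecting 50 nl cRNA (1 ng/nl), at 18–22 °C. Bath was 96 mM NaCl, 2 mM KCl, 1.8 mM CaCl2, 2 mM MgCl2, 5 mM HEPES pH 7.4. Toxin was bath-applied at 100 µM. Currents were filtered at 0.5 kHz and sampled at 2 kHz.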

[2] = target: Potassium voltage-gated channel subfamily A member 4 (Homo sapiens) (UniProt P22459); assay: Inhibition of human Kv1.4 at 100 uM; outline: as §1
[3] = target: Voltage-gated delayed rectifier potassium channel KCNH1 (Homo sapiens) (UniProt O95259); assay: Inhibition of human Kv10.1 at 100 uM; outline: as §1
[4] = target: Voltage-gated potassium channel KCNC1 (Homo sapiens) (UniProt P48547); assay: Inhibition of human Kv3.1 at 100 uM; outline: as §1
[5] = target: Melanocortin receptor 5 (Homo sapiens, UniProt P33032); assay: Displacement of [125I]-NDP-alpha-MSH from human MC5R expressed in CHO-K1 cell membranes incubated for 3 hrs by top-count beta counting
Outline: (§2)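 Membranes were from CHO cells stably expressing hMC1R, hMC4R or hMC5R, or from HEK293 cells expressing hMC3R. Competition used 50 pM 125I-NDP-α-MSH with varied competitor, 3 h at room temperature, in 25 mM HEPES pH 7.4, 1 mM MgCl2, 1 mM CaCl2, 0.2 g/L BSA. Nonspecific binding was set with 1 µM NDP-α-MSH. Samples were filtered on PEI-treated GF/C and scintillation counted. At least three experiments in duplicate, mean ± SEM.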

[6] = target: Potassium voltage-gated channel subfamily A member 1 (Homo sapiens) (UniProt Q09470); assay: Inhibition of human Kv1.1 at 100 uM; outline: as §1
[7] = target: Potassium voltage-gated channel subfamily KQT member 1 (Homo sapiens, UniProt P51787); assay: Inhibition of human Kv7.1 at 100 uM; outline: as §1
[8] = target: Voltage-dependent T-type calcium channel subunit alpha-1I (Homo sapiens) (UniProt Q9P0X4); assay: Inhibition of human Cav3.3 at 100 uM
Outline: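 Oocyte two-electrode voltage clamp at 18–22 °C, 1–4 days after cRNA injection (50 nl, 1 ng/nl). Toxin was bath-applied at 100 µM. Currents were carried by 10 mM Ba2+ and elicited by 200 ms depolarisations from −90 mV to between −50 and +30 mV, filtered at 0.5 kHz and sampled at 2 kHz.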

[9] = target: Sodium channel protein type 3 subunit alpha (Homo sapiens) (UniProt Q9NY46); assay: Inhibition of human NaV1.3 at 100 uM
Outline: (§3)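 Two-electrode voltage clamp of oocytes injected with 50 nl cRNA (1 ng/nl) and recorded 1–4 days later at 18–22 °C. Bath was 96 mM NaCl, 2 mM KCl, 1.8 mM CaCl2, 2 mM MgCl2, 5 mM HEPES pH 7.4. Toxin was applied to the bath at 100 µM. Currents were evoked by 100 ms depolarisation to the voltage of maximal sodium current, filtered at 2 kHz and sampled at 20 kHz.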

[10] = target: Potassium voltage-gated channel subfamily A member 2 (Homo sapiens) (UniProt P16389); assay: Inhibition of human Kv1.2 at 100 uM; outline: as §1
[11] = target: T1, Melanocortin receptor 4 (Homo sapiens, UniProt P32245); assay: Antagonist activity at human MC4R transiently expressed in HEK293 cells assessed as reduction in alpha-MSH-induced cAMP accumulation at 100 uM incubated for 3 hrs by luciferase reporter gene assay
[12] = target: Potassium voltage-gated channel subfamily A member 3 (Homo sapiens) (UniProt P22001); assay: Inhibition of human Kv1.3 at 100 uM; outline: as §1
[13] = test system: HEK293; assay: Effect on cAMP production in HEK293 cells at 100 uM incubated for 3 hrs by luciferase reporter gene assay; type: functional, cell-based; conditions: Homo sapiens
[14] = target: Voltage-gated inwardly rectifying potassium channel KCNH2 (Homo sapiens, UniProt Q12809); assay: Inhibition of human Kv11.1 at 100 uM; outline: as §1
[15] = target: Sodium channel protein type 2 subunit alpha (Homo sapiens) (UniProt Q99250); assay: Inhibition of human NaV1.2 at 100 uM; outline: as §3
[16] = target: Neuronal acetylcholine receptor subunit alpha-7 (Homo sapiens) (UniProt P36544); assay: Inhibition of human nAChR alpha7
[17] = target: Sodium channel protein type 4 subunit alpha (Homo sapiens) (UniProt P35499); assay: Inhibition of human NaV1.4 at 100 uM; outline: as §3
[18] = target: T2, Melanocyte-stimulating hormone receptor (Homo sapiens, UniProt Q01726); assay: Displacement of [125I]-NDP-alpha-MSH from human MC1R expressed in CHO-K1 cell membranes incubated for 3 hrs by top-count beta counting; outline: as §2
Target sequence in this assay (Q01726 whole entry): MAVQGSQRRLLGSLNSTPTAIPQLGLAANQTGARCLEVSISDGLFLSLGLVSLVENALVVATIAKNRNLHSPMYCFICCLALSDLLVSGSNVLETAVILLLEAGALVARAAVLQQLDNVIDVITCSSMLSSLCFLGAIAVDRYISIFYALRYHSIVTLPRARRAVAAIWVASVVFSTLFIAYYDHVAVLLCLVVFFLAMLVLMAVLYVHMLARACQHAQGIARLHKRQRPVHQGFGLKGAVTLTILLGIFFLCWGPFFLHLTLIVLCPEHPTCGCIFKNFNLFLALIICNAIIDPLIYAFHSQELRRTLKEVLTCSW

[19] = target: Potassium voltage-gated channel subfamily KQT member 3 (Homo sapiens) (UniProt O43525); assay: Inhibition of human Kv7.3 at 100 uM; outline: as §1
[20] = target: T1, Melanocortin receptor 4; assay: Agonist activity at human MC4R expressed in HEK293 cells assessed as stimulation of cAMP accumulation at 100 uM incubated for 3 hrs by luciferase reporter gene assay; type: functional, cell-based
[21] = target: T2, Melanocyte-stimulating hormone receptor; assay: Agonist activity at N-terminal HA-tagged and C-terminal FLAG-tagged human MC1R expressed in HEK293 cells assessed as stimulation of cAMP accumulation at 100 uM incubated for 3 hrs by luciferase reporter gene assay; type: functional, cell-based
Target sequence in this assay (Q01726 whole entry, looked up): as the sequence (Q01726 whole entry) above

[22] = target: T1, Melanocortin receptor 4; assay: Displacement of [125I]-NDP-alpha-MSH from human MC4R expressed in CHO-K1 cell membranes incubated for 3 hrs by top-count beta counting relative to control; conditions: concentration not given here; outline: as §2
[23] = target: T1, Melanocortin receptor 4; assay: Displacement of [125I]-NDP-alpha-MSH from human MC4R expressed in CHO-K1 cell membranes incubated for 3 hrs by top-count beta counting; outline: as §2
[24] = target: Sodium channel protein type 10 subunit alpha (Homo sapiens) (UniProt Q9Y5Y9); assay: Inhibition of human NaV1.8 at 100 uM
[25] = target: Sodium channel protein type 5 subunit alpha (Homo sapiens, UniProt Q14524); assay: Inhibition of human NaV1.5 at 100 uM; outline: as §3
[26] = target: Sodium channel protein type 1 subunit alpha (Homo sapiens) (UniProt P35498); assay: Inhibition of human NaV1.1 at 100 uM; outline: as §3
[27] = target: Sodium channel protein type 8 subunit alpha (Homo sapiens) (UniProt Q9UQD0); assay: Inhibition of human NaV1.6 at 100 uM; outline: as §3
[28] = target: Potassium voltage-gated channel subfamily A member 6 (Homo sapiens) (UniProt P17658); assay: Inhibition of human Kv1.6 at 100 uM; outline: as §1
[29] = target: Potassium voltage-gated channel subfamily A member 5 (Homo sapiens) (UniProt P22460); assay: Inhibition of human Kv1.5 at 100 uM; outline: as §1
[30] = target: T2, Melanocyte-stimulating hormone receptor; assay: Activity at N-terminal HA-tagged and C-terminal FLAG-tagged human MC1R expressed in HEK293 cells assessed as potentiation of alpha-MSH-induced cAMP accumulation at 100 uM incubated for 3 hrs by luciferase reporter gene assay; type: functional, cell-based
Target sequence in this assay (Q01726 whole entry, looked up): as the sequence (Q01726 whole entry) above

[31] = target: A-type voltage-gated potassium channel KCND3 (Homo sapiens, UniProt Q9UK17); assay: Inhibition of human Kv4.3 at 100 uM; outline: as §1
[32] = target: G protein-activated inward rectifier potassium channel 1 (Homo sapiens) (UniProt P48549); assay: Inhibition of human GIRK1 at 100 uM
Outline: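 Two-electrode voltage clamp of cRNA-injected oocytes at 18–22 °C, holding at −70 mV. Oocytes were superfused with high-K+ solution (96 mM KCl, 2 mM NaCl, 1 mM MgCl2, 1.8 mM CaCl2, 5 mM HEPES pH 7.5). Toxin was applied to the bath at 100 µM. Currents were filtered at 0.05 kHz and sampled at 0.1 kHz.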

[33] = target: Melanocortin receptor 3 (Homo sapiens, UniProt P41968); assay: Displacement of [125I]-NDP-alpha-MSH from human MC3R expressed in HEK293 cell membranes incubated for 3 hrs by top-count beta counting
[34] = target: Acetylcholine receptor; alpha1/beta1/delta/gamma (Homo sapiens) (UniProt P02708+P07510+P11230+Q07001); assay: Inhibition of human nAChR alpha1(2)beta1gammadelta; type: protein-complex assay

T1 sequence (P32245 whole entry): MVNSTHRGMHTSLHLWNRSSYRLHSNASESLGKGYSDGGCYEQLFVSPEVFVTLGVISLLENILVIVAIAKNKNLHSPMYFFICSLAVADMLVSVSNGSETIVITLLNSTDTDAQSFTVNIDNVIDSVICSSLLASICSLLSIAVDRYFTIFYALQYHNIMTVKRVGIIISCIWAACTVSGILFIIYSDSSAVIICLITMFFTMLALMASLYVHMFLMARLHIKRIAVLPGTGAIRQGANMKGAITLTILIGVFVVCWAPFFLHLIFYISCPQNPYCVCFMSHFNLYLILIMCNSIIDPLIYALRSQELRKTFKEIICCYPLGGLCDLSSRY
Chain of Potassium voltage-gated channel subfamily A member 4 (Homo sapiens) (P22459 whole entry): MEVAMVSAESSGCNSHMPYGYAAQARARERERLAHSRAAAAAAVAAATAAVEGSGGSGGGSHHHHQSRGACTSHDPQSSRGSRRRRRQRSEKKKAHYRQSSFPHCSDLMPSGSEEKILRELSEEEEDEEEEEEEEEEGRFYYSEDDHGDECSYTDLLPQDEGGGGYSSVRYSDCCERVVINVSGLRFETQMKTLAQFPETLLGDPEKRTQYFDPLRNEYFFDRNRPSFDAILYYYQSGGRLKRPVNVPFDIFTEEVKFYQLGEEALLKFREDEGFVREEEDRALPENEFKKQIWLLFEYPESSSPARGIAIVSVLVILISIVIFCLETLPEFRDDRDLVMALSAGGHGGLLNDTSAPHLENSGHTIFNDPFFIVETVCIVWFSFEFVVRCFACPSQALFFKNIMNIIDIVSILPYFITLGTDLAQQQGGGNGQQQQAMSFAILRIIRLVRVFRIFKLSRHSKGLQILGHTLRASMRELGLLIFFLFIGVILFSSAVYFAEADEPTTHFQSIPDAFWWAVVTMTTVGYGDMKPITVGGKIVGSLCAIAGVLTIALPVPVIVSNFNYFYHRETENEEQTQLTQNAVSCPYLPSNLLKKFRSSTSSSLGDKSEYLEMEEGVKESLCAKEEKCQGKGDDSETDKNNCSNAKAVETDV
Chain of A-type voltage-gated potassium channel KCND3 (Q9UK17 whole entry): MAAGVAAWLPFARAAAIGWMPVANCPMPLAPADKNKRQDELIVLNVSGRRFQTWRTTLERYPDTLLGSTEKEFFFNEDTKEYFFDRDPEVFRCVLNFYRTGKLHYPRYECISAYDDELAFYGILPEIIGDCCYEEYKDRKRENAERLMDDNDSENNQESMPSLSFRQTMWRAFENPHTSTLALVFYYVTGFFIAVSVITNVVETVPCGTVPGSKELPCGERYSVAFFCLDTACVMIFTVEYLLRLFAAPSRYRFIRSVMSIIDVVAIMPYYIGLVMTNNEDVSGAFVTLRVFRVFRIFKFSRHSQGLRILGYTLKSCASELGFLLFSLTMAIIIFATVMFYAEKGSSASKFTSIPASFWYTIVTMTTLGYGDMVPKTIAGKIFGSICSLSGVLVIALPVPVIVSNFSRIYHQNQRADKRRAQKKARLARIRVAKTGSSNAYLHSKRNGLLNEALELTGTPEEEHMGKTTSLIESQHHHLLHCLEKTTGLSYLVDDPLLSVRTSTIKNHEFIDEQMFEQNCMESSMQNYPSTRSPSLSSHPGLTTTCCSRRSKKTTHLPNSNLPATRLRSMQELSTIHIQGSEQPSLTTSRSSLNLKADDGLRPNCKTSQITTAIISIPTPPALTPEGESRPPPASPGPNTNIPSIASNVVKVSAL
Chain of Sodium channel protein type 8 subunit alpha (Homo sapiens) (Q9UQD0 whole entry, looked up): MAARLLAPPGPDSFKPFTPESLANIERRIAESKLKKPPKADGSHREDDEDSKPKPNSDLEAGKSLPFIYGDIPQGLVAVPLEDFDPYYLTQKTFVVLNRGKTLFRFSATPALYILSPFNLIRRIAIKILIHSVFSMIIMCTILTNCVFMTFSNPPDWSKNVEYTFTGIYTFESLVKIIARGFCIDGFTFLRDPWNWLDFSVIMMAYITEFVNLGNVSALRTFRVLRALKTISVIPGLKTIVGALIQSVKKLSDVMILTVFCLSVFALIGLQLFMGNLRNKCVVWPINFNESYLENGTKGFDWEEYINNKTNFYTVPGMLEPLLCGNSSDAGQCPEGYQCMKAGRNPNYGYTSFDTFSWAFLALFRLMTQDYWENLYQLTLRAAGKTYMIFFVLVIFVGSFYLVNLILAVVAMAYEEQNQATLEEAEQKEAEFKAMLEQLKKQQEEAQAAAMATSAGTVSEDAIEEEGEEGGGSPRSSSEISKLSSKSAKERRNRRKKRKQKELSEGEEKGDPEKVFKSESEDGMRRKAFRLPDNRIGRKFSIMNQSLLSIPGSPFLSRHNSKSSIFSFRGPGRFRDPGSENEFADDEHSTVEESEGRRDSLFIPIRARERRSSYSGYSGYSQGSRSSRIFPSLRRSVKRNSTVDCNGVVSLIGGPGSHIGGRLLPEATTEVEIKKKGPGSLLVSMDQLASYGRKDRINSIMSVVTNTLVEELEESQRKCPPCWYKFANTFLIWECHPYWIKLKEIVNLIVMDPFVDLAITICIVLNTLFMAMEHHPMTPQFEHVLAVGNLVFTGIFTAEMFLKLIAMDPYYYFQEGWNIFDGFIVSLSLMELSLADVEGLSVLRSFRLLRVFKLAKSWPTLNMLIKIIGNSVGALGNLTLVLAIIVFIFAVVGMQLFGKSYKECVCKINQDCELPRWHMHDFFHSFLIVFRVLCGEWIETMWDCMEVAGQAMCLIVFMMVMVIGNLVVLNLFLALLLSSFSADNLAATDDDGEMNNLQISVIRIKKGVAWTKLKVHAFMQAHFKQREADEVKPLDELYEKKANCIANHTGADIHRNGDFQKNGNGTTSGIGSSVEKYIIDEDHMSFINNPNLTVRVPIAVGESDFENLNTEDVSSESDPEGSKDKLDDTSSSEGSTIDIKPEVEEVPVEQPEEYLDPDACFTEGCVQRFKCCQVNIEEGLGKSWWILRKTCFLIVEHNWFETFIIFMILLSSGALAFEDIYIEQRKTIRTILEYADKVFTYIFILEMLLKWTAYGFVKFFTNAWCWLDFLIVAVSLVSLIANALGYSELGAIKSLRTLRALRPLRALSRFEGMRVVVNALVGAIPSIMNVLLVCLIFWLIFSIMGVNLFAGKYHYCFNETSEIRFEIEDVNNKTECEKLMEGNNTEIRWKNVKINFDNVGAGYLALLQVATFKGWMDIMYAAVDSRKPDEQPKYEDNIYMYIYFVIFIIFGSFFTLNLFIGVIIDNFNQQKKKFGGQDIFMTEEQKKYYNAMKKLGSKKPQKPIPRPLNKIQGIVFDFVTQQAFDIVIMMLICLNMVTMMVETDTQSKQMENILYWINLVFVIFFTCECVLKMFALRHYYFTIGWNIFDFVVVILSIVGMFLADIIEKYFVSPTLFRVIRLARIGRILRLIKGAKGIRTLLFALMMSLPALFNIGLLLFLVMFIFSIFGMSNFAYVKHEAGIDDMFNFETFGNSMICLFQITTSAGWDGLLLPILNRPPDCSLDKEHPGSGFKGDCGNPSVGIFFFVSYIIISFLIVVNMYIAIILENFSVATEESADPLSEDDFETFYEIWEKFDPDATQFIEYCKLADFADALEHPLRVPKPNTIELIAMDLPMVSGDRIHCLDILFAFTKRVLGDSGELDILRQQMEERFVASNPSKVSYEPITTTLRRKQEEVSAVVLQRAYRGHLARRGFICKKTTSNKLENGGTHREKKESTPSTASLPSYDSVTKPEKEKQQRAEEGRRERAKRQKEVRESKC
Chain of Melanocortin receptor 5 (P33032 whole entry): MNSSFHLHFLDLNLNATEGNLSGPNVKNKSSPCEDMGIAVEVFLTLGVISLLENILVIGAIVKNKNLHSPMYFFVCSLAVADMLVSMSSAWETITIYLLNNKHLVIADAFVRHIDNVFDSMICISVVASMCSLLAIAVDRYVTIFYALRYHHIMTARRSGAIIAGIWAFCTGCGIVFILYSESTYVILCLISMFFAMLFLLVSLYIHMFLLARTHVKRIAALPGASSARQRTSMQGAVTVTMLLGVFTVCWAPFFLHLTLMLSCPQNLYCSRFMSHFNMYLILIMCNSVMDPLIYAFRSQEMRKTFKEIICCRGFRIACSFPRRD
Chain of Potassium voltage-gated channel subfamily A member 5 (Homo sapiens) (P22460 whole entry): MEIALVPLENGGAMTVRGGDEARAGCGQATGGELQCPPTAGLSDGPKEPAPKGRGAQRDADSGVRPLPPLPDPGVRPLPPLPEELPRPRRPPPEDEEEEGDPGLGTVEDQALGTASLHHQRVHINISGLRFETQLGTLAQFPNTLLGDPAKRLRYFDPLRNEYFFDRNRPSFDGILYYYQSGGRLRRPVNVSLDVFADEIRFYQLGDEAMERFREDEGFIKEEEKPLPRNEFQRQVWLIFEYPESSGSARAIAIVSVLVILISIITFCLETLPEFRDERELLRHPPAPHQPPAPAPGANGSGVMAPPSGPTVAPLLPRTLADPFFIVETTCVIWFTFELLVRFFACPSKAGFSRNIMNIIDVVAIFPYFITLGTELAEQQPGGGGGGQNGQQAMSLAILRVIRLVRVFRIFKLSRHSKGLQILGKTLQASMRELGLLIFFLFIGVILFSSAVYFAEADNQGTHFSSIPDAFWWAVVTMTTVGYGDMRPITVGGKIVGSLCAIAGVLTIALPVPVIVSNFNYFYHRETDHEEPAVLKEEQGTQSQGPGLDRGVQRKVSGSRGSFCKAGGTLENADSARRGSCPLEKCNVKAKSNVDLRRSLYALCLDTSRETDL

For `CC[C@H](C)[C@@H]1NC(=O)[C@H](C)NC(=O)[C@H](CCCCN)NC(=O)[C@H](CC(C)C)NC(=O)[C@@H]2CSSC[C@@H](C(=O)O)NC(=O)[C@H](CCCCN)NC(=O)[C@@H]3CSSC[C@H](NC(=O)[C@H](CCC(=O)O)NC(=O)[C@H](C(C)C)NC(=O)[C@H](CO)NC(=O)[C@H](C)NC(=O)[C@H](CO)NC(=O)[C@@H](NC(=O)[C@H](CCCNC(=N)N)NC(=O)[C@H](CCSC)NC(=O)[C@H](CC(=O)O)NC(=O)[C@H](CCSC)NC(=O)[C@@H](N)CCC(N)=O)CSSC[C@H](NC(=O)[C@H](CCCCN)NC(=O)CNC(=O)[C@H](Cc4ccccc4)NC(=O)[C@H]([C@@H](C)CC)NC(=O)[C@H](CO)NC(=O)CNC1=O)C(=O)N[C@@H](CCSC)C(=O)N[C@@H](CC(N)=O)C(=O)N[C@@H](CCCCN)C(=O)N[C@@H](CCCCN)C(=O)N3)C(=O)N[C@@H](CCCCN)C(=O)N[C@@H](CCC(N)=O)C(=O)N[C@@H](CCCCN)C(=O)N2` (H-QMDMRCSASVECKQKCLKAIGSIFGKCMNKKCKC-OH; disulfide 6-27, 12-32, 16-34), which inhibition [1] is on record?
Its inhibition is “inactive”.

And the inhibition [2]?
The inhibition was “inactive”.

What about the inhibition [3] of the same compound?
Its inhibition is “inactive”.

What about the inhibition [4] of the same compound?
The inhibition was “inactive”.

And the Ki [5]?
The Ki was 2.2 µM.

And the inhibition [6]?
The inhibition was “inactive”.

What about the “inhibition (INH)” value [7] of the same compound?
Its value is “Not Active”.

And the inhibition [8]?
The inhibition was “inactive”.

What about the inhibition [9] of the same compound?
Its inhibition is “inactive”.

And the inhibition [10]?
The inhibition was “inactive”.

What about the Activity [11] of the same compound?
Its Activity is “inactive”.

What about the inhibition [12] of the same compound?
The inhibition was “inactive”.

What about the Activity [13] of the same compound?
Its Activity is “inactive”.

What about the “inhibition (INH)” value [14] of the same compound?
The value was “Not Active”.

What about the inhibition [15] of the same compound?
The inhibition was “inactive”.

And the inhibition [16]?
Its inhibition is “inactive”.

And the inhibition [17]?
Its inhibition is “inactive”.

What about the Ki [18] of the same compound?
Its Ki is 2.9 µM.

And the inhibition [19]?
Its inhibition is “inactive”.

And the Activity [20]?
Its Activity is “inactive”.

And the Activity [21]?
Its Activity is “Active”.

And the inhibition [22]?
Its inhibition is 86%.

And the Ki [23]?
Its Ki is 2.6 µM.

And the inhibition [24]?
The inhibition was “inactive”.

What about the “inhibition (INH)” value [25] of the same compound?
Its value is “Not Active”.

And the inhibition [26]?
The inhibition was “inactive”.

What about the inhibition [27] of the same compound?
Its inhibition is “inactive”.

And the inhibition [28]?
The inhibition was “inactive”.

What about the inhibition [29] of the same compound?
The inhibition was “inactive”.

And the Activity [30]?
Its Activity is “Active”.

And the “inhibition (INH)” value [31]?
Its value is “Not Active”.

And the inhibition [32]?
The inhibition was “inactive”.

And the Ki [33]?
Its Ki is 3.9 µM.

What about the inhibition [34] of the same compound?
Its inhibition is “inactive”.

What does the source list for `CC[C@H](C)[C@@H]1NC(=O)[C@@H]2CCCN2C(=O)CNC(=O)[C@H](CO)NC(=O)[C@@H]2CSSC[C@@H]3NC(=O)[C@H]([C@@H](C)O)NC(=O)CNC(=O)[C@H](CSSC[C@H](NC(=O)[C@@H](N)CCCNC(=N)N)C(=O)N[C@@H](CC(C)C)C(=O)N[C@@H](Cc4cnc[nH]4)C(=O)N[C@@H](C)C(=O)NCC(=O)N[C@@H](C)C(=O)N[C@@H](C)C(=O)N2)NC(=O)[C@H](CSSC[C@@H](C(=O)N[C@H](C(=O)O)[C@@H](C)O)NC(=O)[C@H](CCCCN)NC(=O)[C@H](CCCNC(=N)N)NC(=O)[C@H](CCCNC(=N)N)NC(=O)[C@H](CO)NC3=O)NC(=O)[C@@H]2CCCN2C(=O)[C@H]([C@@H](C)CC)NC(=O)[C@H](CCCCN)NC(=O)[C@H](CCC(N)=O)NC1=O` (H-RCLHAGAACSGPIQKIPCCGTCSRRKCT-OH; disulfide 2-19, 9-22, 18-27)?
inhibition [1]: inactive; inhibition [2]: inactive; inhibition [3]: inactive; inhibition [4]: inactive; Ki [5]: 10 µM; inhibition [6]: inactive; inhibition (INH) [7]: Not Active; inhibition [8]: inactive; inhibition [9]: inactive; inhibition [10]: inactive; Activity [11]: inactive; inhibition [12]: inactive; Activity [13]: inactive; inhibition (INH) [14]: Not Active; inhibition [15]: inactive; inhibition [16]: inactive; inhibition [17]: inactive; Ki [18]: 1.8 µM; inhibition [19]: inactive; Activity [20]: inactive; Activity [21]: Active; inhibition [22]: 97%; Ki [23]: 7.1 µM; inhibition [24]: inactive; inhibition (INH) [25]: Not Active; inhibition [26]: inactive; inhibition [27]: inactive; inhibition [28]: inactive; inhibition [29]: inactive; Activity [30]: Active; inhibition (INH) [31]: Not Active; inhibition [32]: inactive; Ki [33]: 19.8 µM; inhibition [34]: inactive
